Screening results (PubChem BioAssay)
Most compounds without a hit are left out; they make up all but 2.8% or so of the library.
SR-BI HDL uptake = mouse SR-BI HDL lipid transfer inhibition | ldlA[mSR-BI] CHO cells, DiI-HDL uptake fluorescence, 3 h | actives 0.96% (n = 320,000) | AID 488896 | inhibition, % at 12.5 µM | Q61009;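 active = mean replicate inhibition of at least 70% and a set share of replicates each scoring 70 or more; inconclusive = meets just one of the two criteria; inactive = fails both criteria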;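 note: 0% = median of neutral control wells and 100% = median of positive control wells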
Target sequence (Q61009 whole entry, looked up): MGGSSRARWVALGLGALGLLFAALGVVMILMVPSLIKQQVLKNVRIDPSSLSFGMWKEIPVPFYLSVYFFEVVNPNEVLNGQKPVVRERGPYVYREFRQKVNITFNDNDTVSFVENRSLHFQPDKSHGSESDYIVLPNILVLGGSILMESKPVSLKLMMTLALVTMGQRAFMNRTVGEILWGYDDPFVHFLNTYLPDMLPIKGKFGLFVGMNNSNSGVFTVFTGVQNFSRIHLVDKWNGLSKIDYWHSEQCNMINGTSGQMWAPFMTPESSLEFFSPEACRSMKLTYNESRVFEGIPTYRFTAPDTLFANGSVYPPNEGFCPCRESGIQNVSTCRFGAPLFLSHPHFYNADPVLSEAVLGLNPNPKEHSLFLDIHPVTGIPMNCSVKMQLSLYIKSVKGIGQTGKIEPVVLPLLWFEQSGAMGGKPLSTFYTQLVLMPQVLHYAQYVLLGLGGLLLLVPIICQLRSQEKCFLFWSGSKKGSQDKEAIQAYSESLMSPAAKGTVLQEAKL
SR-BI DiI-HDL act = SR-BI HDL lipid transfer activation | CHO ldlA[mSR-BI] cells, DiI-HDL uptake fluorescence, 3 h; 100 = double the neutral-control signal | actives 0.096% (n = 320,000) | activation, % at 12.5 µM | AID 504775;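 active = mean replicate activation of at least 60% and every replicate at or above 60%; inconclusive = mean or all-replicate condition met, but not both; inactive = mean below 60% and not all replicates reaching 60%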;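 note: 0% = median plate neutral-control signal and 100% = twice that signal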
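Test system: SR-BI-overexpressing, LDLR-lacking CHO cells; Medium: Ham's F12 with 0.5% BSA, HEPES 25 mM, pH 7.4; Schedule: 3 h, 37 °C; Technique: bottom-read fluorescence, 550/595 nm.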
CAL PDZ FP-1 = blocks peptide binding to the human CAL PDZ domain; purified CAL PDZ, TMR-peptide fluorescence polarization, 1 h; Q9HD26; AID 602252; actives 0.92% (n = 300,000); inhibition, % at 24.9 µM;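 active = mean inhibition of at least 30% with at least half of replicates also reaching 30%; inconclusive = no clear call, values can overlap the other calls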;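 note: 0% = DMSO neutral control and 100% = excess unlabeled competitor peptide PRC23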
dFosB act = activators of mouse delta FosB homodimer | P13346 | actives 0.99% (n = 340,000) | activation, % at 25 µM | purified delta FosB, TAMRA-CDK5 oligo fluorescence polarization; percent of positive-control signal above neutral wells | AID 493131;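 active = mean activation above about 17%, with every replicate also reaching it, limit read from the data, passing the limit was not always enough; inconclusive = only one of the two conditions met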
CAL PDZ FP-2 = blocks peptide binding to human CAL PDZ domain. Q9HD26. purified CAL PDZ, TMR-peptide fluorescence polarization, 1 h. inhibition, % at 20 µM. actives 0.02% (n = 330,000);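 active = highest replicate inhibition of at least 40%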;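 note: plate controls were DMSO neutral control wells for no effect and unlabeled competitor peptide control wells for full effect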
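Assay system – tagged CAL PDZ protein CerCALP, purified · Timing – 1 h at RT · Compound – single point, 20 µM · Measured by – fluorescence polarization from S- and P-plane intensities, G-factor corrected · Evaluation – inhibition from polarization loss · Probe or stimulus – TMR reporter peptide T*-PRC34 · Buffer or medium – pH 7.4 phosphate-saline buffer, reducing agent, detergent, IgG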
DiI quencher = counter-screen for SR-BI lipid transfer inhibitors: DiI fluorescence quenchers; shares compounds with SR-BI HDL uptake; cell-free DiI-HDL fluorescence quenching, 30 min; AC50, µM (top dose mostly 35 µM), for the others: at the highest dose activity change, negative = quenching; actives 20% (n = 470);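 active = quenching, a falling signal, with AC50 below a set limit tied to the top valid dose, actives reach about 32 µM in these data; inconclusive = no clear call, values can overlap the other calls; inactive = rising signal, and the rest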
Numbers without * were called inactive.

Results for Cc1sc(NC(=O)CN2CCOCC2)nc1-c1ccc2c(c1)CCN2S(=O)(=O)c1ccccc1 ?
SR-BI HDL uptake: inconclusive; SR-BI DiI-HDL act: -70; CAL PDZ FP-1: -6; dFosB act: -10; CAL PDZ FP-2: -1; DiI quencher: -2%

How did Cc1ccccc1C(=O)Nc1cc(NC(=O)c2ccccc2C)cc(C(=O)O)c1 do in these assays?
SR-BI HDL uptake: -11; SR-BI DiI-HDL act: 11; dFosB act: 2; CAL PDZ FP-2: 0; DiI quencher: -3%

What do the screens show for `COc1ccc(CNC(=O)C2CCN(c3nnc(N4CCCC4=O)s3)CC2)cc1`?
SR-BI HDL uptake: -8; SR-BI DiI-HDL act: 8; dFosB act: -5; CAL PDZ FP-2: -1

How did C=CCOC(=O)c1[nH]c2c(c1C)C(=O)CC(c1cc(OC)c(OC)c(OC)c1)C2 (stereo not drawn) do in these assays?
SR-BI HDL uptake: 72*; SR-BI DiI-HDL act: -72; CAL PDZ FP-1: 0; dFosB act: -4; CAL PDZ FP-2: -1; DiI quencher: -1%

Results for COc1ccc(C2/C=C\CN(S(=O)(=O)c3ccc(C)cc3)CC(=O)N2Cc2cccc(F)c2)cc1 (stereo not drawn) ?
SR-BI HDL uptake: 80*; SR-BI DiI-HDL act: -80; CAL PDZ FP-1: -4; dFosB act: -7; CAL PDZ FP-2: 0; DiI quencher: 0%

What do the screens show for `CCn1c(COc2c(C)cccc2C)nnc1SCC(=O)N1CCN(c2ccccc2)CC1`?
SR-BI HDL uptake: 79*; SR-BI DiI-HDL act: -79; CAL PDZ FP-1: -4; dFosB act: 3; CAL PDZ FP-2: 0; DiI quencher: -3%

What do the screens show for `CC1CN(c2oc(COc3ccc(Cl)cc3Cl)nc2C#N)CC(C)O1` (stereo not drawn)?
SR-BI HDL uptake: 81*; SR-BI DiI-HDL act: -81; CAL PDZ FP-1: -5; dFosB act: -6; CAL PDZ FP-2: -4; DiI quencher: 1%

Results for O=C(Nc1ccccc1)C1=C(O)CC(c2ccoc2)CC1=Nc1ccccc1 (stereo not drawn) ?
SR-BI HDL uptake: inconclusive; SR-BI DiI-HDL act: -72; CAL PDZ FP-1: -6; dFosB act: 1; CAL PDZ FP-2: -1; DiI quencher: -10%

How did CCOc1ccc(NS(=O)(=O)c2ccc(C(=O)NNC(=O)c3ccccc3O)cc2)cc1 do in these assays?
SR-BI HDL uptake: 127*; SR-BI DiI-HDL act: -127; CAL PDZ FP-1: -2; dFosB act: -7; CAL PDZ FP-2: -4; DiI quencher: 0.61µM*

What do the screens show for `Cc1ccccc1NC(=O)Cn1nc(C(=O)O)c2ccccc2c1=O`?
CAL PDZ FP-1: -1; dFosB act: -4; CAL PDZ FP-2: -1

Results for S=C(NCc1ccccn1)NN=Cc1ccccn1 ?
SR-BI HDL uptake: 15; SR-BI DiI-HDL act: -15; CAL PDZ FP-1: -2; dFosB act: -5; CAL PDZ FP-2: 0

What do the screens show for `COc1ccc(N(CC(=O)NC2CCCC2)C(=O)Cn2nnc(-c3ccc(C)cc3)n2)cc1`?
SR-BI HDL uptake: 8; SR-BI DiI-HDL act: -8; dFosB act: -1; CAL PDZ FP-2: -2; DiI quencher: -3%

What do the screens show for `Cc1cc(CNC(=O)c2cc(COc3ccc(F)c(F)c3)on2)nn1C`?
SR-BI HDL uptake: 14; SR-BI DiI-HDL act: -14; CAL PDZ FP-1: -4; dFosB act: -7; CAL PDZ FP-2: -1

How did CCOc1ccc(NC(=O)CN2CCN(CC(=O)Nc3cc(OC)cc(OC)c3)CC2)cc1 do in these assays?
SR-BI HDL uptake: 81*; SR-BI DiI-HDL act: -81; CAL PDZ FP-1: -2; dFosB act: -2; CAL PDZ FP-2: -1; DiI quencher: -1%

What do the screens show for `Cc1c(C(=O)OCCOC(C)C)[nH]c2c1C(=O)CC(c1ccco1)C2` (stereo not drawn)?
SR-BI HDL uptake: 89*; SR-BI DiI-HDL act: -89; dFosB act: -6; CAL PDZ FP-2: -2; DiI quencher: -1%

How did COc1cc2c(C#CCCCO)c(-c3ccsc3)oc(=O)c2cc1OC do in these assays?
SR-BI HDL uptake: inconclusive; SR-BI DiI-HDL act: -73; CAL PDZ FP-1: -1; dFosB act: -2; CAL PDZ FP-2: -2; DiI quencher: -3%

Results for O=C(OCCc1cc2ccccc2c(=O)o1)c1ccccc1C(F)(F)F ?
SR-BI HDL uptake: 12; SR-BI DiI-HDL act: -12; CAL PDZ FP-1: 1; dFosB act: 7; CAL PDZ FP-2: 0

How did COc1ccc(-c2nnn(CC(=O)N(C3CCCCC3)C(C)C(=O)NC3CCCC3)n2)cc1OC (stereo not drawn) do in these assays?
SR-BI HDL uptake: 86*; SR-BI DiI-HDL act: -86; dFosB act: 2; CAL PDZ FP-2: -1; DiI quencher: 1%

Results for CCOc1ccccc1COC(=O)c1cccc(-n2cnnn2)c1 ?
SR-BI HDL uptake: 72*; SR-BI DiI-HDL act: -72; CAL PDZ FP-1: -2; dFosB act: -9; CAL PDZ FP-2: -3; DiI quencher: 1%

Results for CCOc1ccccc1CNC(=O)C1CCN(C(=O)c2sccc2-n2cccc2)CC1 ?
SR-BI HDL uptake: 70; SR-BI DiI-HDL act: -70; CAL PDZ FP-1: -3; dFosB act: -16; CAL PDZ FP-2: 0; DiI quencher: -4%

Results for COc1ccc(-c2nc(CN3CCN(c4ncnc5ccccc45)CC3)c(C)o2)c(OC)c1 ?
SR-BI HDL uptake: 72*; SR-BI DiI-HDL act: -72; CAL PDZ FP-1: -7; dFosB act: -10; CAL PDZ FP-2: -1; DiI quencher: -1%

Results for CCC(=O)Nc1ccc(Cl)c(NC(=O)c2cccc(OC)c2)c1 ?
SR-BI HDL uptake: 80*; SR-BI DiI-HDL act: -80; CAL PDZ FP-1: -10; dFosB act: -3; CAL PDZ FP-2: -2; DiI quencher: 2%

How did COc1ccc(-c2cc(C(F)(F)F)nc(SCCC(=O)N3CCCC3)n2)cc1 do in these assays?
SR-BI HDL uptake: 60; SR-BI DiI-HDL act: -60; CAL PDZ FP-1: -4; dFosB act: -11; CAL PDZ FP-2: -2

How did COc1cc2ccccc2cc1C(=O)OCC(=O)N(C)c1c(N)n(Cc2ccccc2)c(=O)[nH]c1=O do in these assays?
SR-BI HDL uptake: 40; SR-BI DiI-HDL act: -40; CAL PDZ FP-1: -4; dFosB act: -16; CAL PDZ FP-2: -4

How did COc1ccc(N2CC(C(=O)NCCC3=CCCCC3)CC2=O)c(OC)c1 (stereo not drawn) do in these assays?
SR-BI HDL uptake: 78*; SR-BI DiI-HDL act: -78; CAL PDZ FP-1: -1; dFosB act: -5; CAL PDZ FP-2: -2; DiI quencher: -3%

How did COc1cc(/C=C/C(=O)Nc2cccc(S(=O)(=O)NC3=NCCCCC3)c2)ccc1OCC#N do in these assays?
SR-BI HDL uptake: 75*; SR-BI DiI-HDL act: -75; CAL PDZ FP-1: -3; dFosB act: -12; CAL PDZ FP-2: -1; DiI quencher: 0%
